Laboratory results from ChEMBL document CHEMBL1139509, “Design, synthesis, and antipicornavirus activity of 1-[5-(4-arylphenoxy)alkyl]-3-pyridin-4-ylimidazolidin-2-one derivatives” (J Med Chem, 2005).
Each block holds one compound with its values, some of them ahead of it.

What was measured:
Enterovirus [1] = test: Inhibitory concentration against human enterovirus EV71 (2231) genotype C; assay type: functional, organism-based, Viruses
How it was run: (§1)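 CPE-inhibition (neutralization) assay on RD cells seeded at 3 × 10⁵ cells/mL in DMEM/10% FBS and grown 24-30 h to about 90% confluency. Virus (100 TCID50) was mixed with graded compound concentrations and adsorbed 1 h at 37 °C. Cells were overlaid with DMEM, 5% FBS and 2% DMSO, incubated 64 h at 37 °C, then glutaraldehyde-fixed and crystal violet-stained, with A570 read-out. IC50 is 50% CPE reduction versus virus control. Triplicate, at least twice.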

[2] = Cytotoxicity against human rhabdomyosarcoma cells; assay type: cell-based
How it was run: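 RD (rhabdomyosarcoma) cells were exposed to test compounds at various concentrations for 96 h at 37 °C. Viable cells were counted by trypan blue staining. CC50 is the concentration that reduces viability to 50% of the untreated control culture. Triplicate, run at least twice.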

Coxsackievirus [3] = test: Inhibitory concentration against Coxsackievirus B3; assay type: functional, organism-based, Viruses; how it was run: as §1
[4] = Inhibitory concentration against Echovirus 9; assay type: functional, Viruses; how it was run: as §1
Coxsackievirus [5] = test: Inhibitory concentration against Coxsackievirus A9; assay type: functional, organism-based, Viruses; how it was run: as §1
[6] = Inhibitory concentration against Echovirus 29; assay type: functional, Viruses; how it was run: as §1
Enterovirus [7] = test: In vitro inhibitory concentration against human enterovirus EV71-4643 strain; assay type: functional, organism-based, Enterovirus A71; how it was run: as §1
Coxsackievirus [8] = test: Inhibitory concentration against Coxsackievirus A16; assay type: functional, organism-based, Viruses; how it was run: as §1
Coxsackievirus [9] = test: Inhibitory concentration against Coxsackievirus A10; assay type: functional, organism-based, Viruses; how it was run: as §1
Coxsackievirus [10] = test: Inhibitory concentration against Coxsackievirus B4; assay type: functional, organism-based, Viruses; how it was run: as §1
Enterovirus [11] = test: Inhibitory concentration against human enterovirus EV68; assay type: functional, organism-based, Viruses
Enterovirus [12] = test: Inhibitory concentration against human enterovirus EV71 (2086) genotype C; assay type: functional, organism-based, Viruses; how it was run: as §1
Enterovirus [13] = test: Ratio of CC50 to that of IC50 against human enterovirus EV71-2231 strain; assay type: functional, Enterovirus A71
Coxsackievirus [14] = test: Inhibitory concentration against Coxsackievirus B1; assay type: functional, organism-based, Viruses; how it was run: as §1
Coxsackievirus [15] = test: Inhibitory concentration against Coxsackievirus A24; assay type: functional, organism-based, Viruses; how it was run: as §1
Coxsackievirus [16] = test: Inhibitory concentration against Coxsackievirus B5; assay type: functional, organism-based, Viruses; how it was run: as §1
Enterovirus [17] = test: Inhibitory concentration against human enterovirus EV71 (1743) genotype B; assay type: functional, organism-based, Viruses; how it was run: as §1
rhinovirus A2 = test: Inhibitory concentration against Human rhinovirus 2; assay type: functional, organism-based, human rhinovirus type 2; details: Rhinovirus A; how it was run: as §1
Coxsackievirus [18] = test: Inhibitory concentration against Coxsackievirus B6; assay type: functional, organism-based, Viruses; how it was run: as §1
[19] = Inhibitory concentration against Human rhinovirus 14; assay type: functional, human rhinovirus type 14; how it was run: as §1
Enterovirus [20] = test: In vitro inhibitory concentration against human enterovirus EV71-2231 strain; assay type: functional, organism-based, Enterovirus A71; how it was run: as §1
Enterovirus [21] = test: Ratio of CC50 to that of IC50 against human enterovirus EV71-4643 strain; assay type: functional, Enterovirus A71
Enterovirus [22] = test: Inhibitory concentration against human enterovirus EV71 (4643) genotype C; assay type: functional, organism-based, Viruses; how it was run: as §1
Coxsackievirus [23] = test: Inhibitory concentration against Coxsackievirus B2; assay type: functional, organism-based, Viruses; how it was run: as §1
Enterovirus [24] = test: Inhibitory concentration against human enterovirus EV71 (BrCr) genotype A; assay type: functional, organism-based, Viruses; how it was run: as §1
Human rhinovirus sp. = test: In vitro inhibitory concentration against Rhinovirus 1B; assay type: functional, organism-based, Viruses
Enterovirus [25] = test: In vitro inhibitory concentration against human enterovirus EV71; assay type: functional, organism-based, Viruses; how it was run: as §1

Compound: CCc1nc(-c2ccc(OCCC(C)CCN3CCN(c4ccncc4)C3=O)cc2)no1 (stereo not drawn)
IC50 (Enterovirus [1]): 15 nM
CC50 [2]: > 25 µM
IC50 (Coxsackievirus [3]): > 25 µM
IC50 [4]: 500 nM
IC50 (Coxsackievirus [5]): > 25 µM
IC50 [6]: 2630 nM
IC50 (Enterovirus [7]): 0.5 nM
IC50 (Coxsackievirus [8]): 87 nM
IC50 (Coxsackievirus [9]): 560 nM
IC50 (Coxsackievirus [10]): 1270 nM
IC50 (Enterovirus [11]): 5.46 µM
IC50 (Enterovirus [12]): 4 nM
Selectivity index (Enterovirus [13]): >1666
IC50 (Coxsackievirus [14]): 46 nM
IC50 (Coxsackievirus [15]): 150 nM
IC50 (Coxsackievirus [16]): 4.5 µM
IC50 (Enterovirus [17]): 15 nM
IC50 (rhinovirus A2): 1580 nM
IC50 (Coxsackievirus [18]): > 25 µM
IC50 [19]: 830 nM
IC50 (Enterovirus [20]): 15 nM
Selectivity index (Enterovirus [21]): >50000
IC50 (Enterovirus [22]): 0.5 nM
IC50 (Coxsackievirus [23]): 4.79 µM
IC50 (Enterovirus [24]): 10 nM

Compound: O=C1N(CCOCCOc2ccc(-c3ccc(Cl)cc3)cc2)CCN1c1ccncc1
CC50 [2]: 25 µM
IC50 (Enterovirus [7]): 830 nM
IC50 (Enterovirus [20]): 7300 nM

Compound: O=C1N(Cc2cccc(COc3ccc(-c4ccc(Cl)cc4)cc3)n2)CCN1c1ccncc1
CC50 [2]: > 25 µM
IC50 (Enterovirus [7]): > 25000 nM
IC50 (Enterovirus [20]): > 25000 nM

Compound: CCCC(CCOc1ccc(-c2ccc(Cl)cc2)cc1)CCN1CCN(c2ccncc2)C1=O (stereo not drawn)
CC50 [2]: > 25 µM
IC50 (Enterovirus [7]): 960 nM
IC50 (Enterovirus [20]): > 25000 nM

Compound: CC(CCCN1CCN(c2ccncc2)C1=O)COc1ccc(-c2ccc(Cl)cc2)cc1 (stereo not drawn)
CC50 [2]: > 25 µM
IC50 (Enterovirus [7]): 15 nM
IC50 (Enterovirus [20]): 57 nM

Compound: Cc1ccc(CN(CCOc2ccc(-c3ccc(Cl)cc3)cc2)CCN2CCN(c3ccncc3)C2=O)cc1
CC50 [2]: > 12.5 µM
IC50 (Enterovirus [7]): > 12500 nM
IC50 (Enterovirus [20]): > 12500 nM

Compound: O=C1N(CCC(CCOc2ccc(-c3ccc(Cl)cc3)cc2)c2ccccc2)CCN1c1ccncc1 (stereo not drawn)
CC50 [2]: > 25 µM
IC50 (Enterovirus [7]): > 25000 nM
IC50 (Enterovirus [20]): > 25000 nM

Second part, led by results:

IC50 (Enterovirus [7]): 400 nM
IC50 (Enterovirus [20]): 1180 nM
Compound: CN(CCOc1ccc(-c2ccc(Cl)cc2)cc1)CCN1CCN(c2ccncc2)C1=O
CC50 [2]: 25 µM

IC50 (Enterovirus [1]): 14 nM
IC50 (Coxsackievirus [3]): > 25 µM
IC50 [4]: 280 nM
IC50 (Coxsackievirus [5]): > 25 µM
IC50 [6]: 3230 nM
IC50 (Enterovirus [7]): 0.9 nM
IC50 (Coxsackievirus [8]): 130 nM
IC50 (Coxsackievirus [9]): 240 nM
IC50 (Coxsackievirus [10]): 2740 nM
IC50 (Enterovirus [11]): 2.87 µM
IC50 (Enterovirus [12]): 3 nM
IC50 (Coxsackievirus [14]): 35 nM
IC50 (Coxsackievirus [15]): 140 nM
IC50 (Coxsackievirus [16]): 10.4 µM
IC50 (Enterovirus [17]): 18 nM
IC50 (rhinovirus A2): 1450 nM
IC50 (Coxsackievirus [18]): > 25 µM
IC50 [19]: 850 nM
IC50 (Enterovirus [20]): 14 nM
IC50 (Enterovirus [22]): 0.9 nM
IC50 (Coxsackievirus [23]): > 25 µM
IC50 (Enterovirus [24]): 15 nM
Compound: CCn1nnc(-c2ccc(OCCC(C)CCN3CCN(c4ccncc4)C3=O)cc2)n1 (stereo not drawn)
CC50 [2]: > 12.5 µM
Selectivity index (Enterovirus [13]): >892
Selectivity index (Enterovirus [21]): >13888

IC50 (Enterovirus [7]): 130 nM
IC50 (Enterovirus [20]): > 25000 nM
Compound: CC(C)(CCCN1CCN(c2ccncc2)C1=O)COc1ccc(-c2ccc(Cl)cc2)cc1
CC50 [2]: > 25 µM

IC50 (Enterovirus [7]): > 5000 nM
IC50 (Enterovirus [20]): > 5000 nM
Compound: O=C1N(CCN(CCOc2ccc(-c3ccc(Cl)cc3)cc2)Cc2ccccc2)CCN1c1ccncc1
CC50 [2]: > 5 µM

IC50 (Enterovirus [7]): > 25000 nM
IC50 (Enterovirus [20]): > 25000 nM
Compound: O=C1N(CCC2(CCOc3ccc(-c4ccc(Cl)cc4)cc3)CCCCC2)CCN1c1ccncc1
CC50 [2]: > 25 µM

IC50 (Enterovirus [7]): 0.9 nM
IC50 (Enterovirus [20]): 10 nM
Compound: Cc1nc(-c2ccc(OCCC(C)CCN3CCN(c4ccncc4)C3=O)cc2)no1 (stereo not drawn)
CC50 [2]: > 6.25 µM
Selectivity index (Enterovirus [13]): >625
Selectivity index (Enterovirus [21]): >6944

IC50 (Enterovirus [7]): > 1250 nM
IC50 (Enterovirus [20]): > 1250 nM
Compound: O=C1N(Cc2ccccc2COc2ccc(-c3ccc(Cl)cc3)cc2)CCN1c1ccncc1
CC50 [2]: > 1.25 µM

IC50 (Human rhinovirus sp.): 1010 nM
IC50 (Enterovirus [25]): 4.56 µM
Compound: c1ccc(C2COc3ccc(C4=NCCO4)cc3C2)cc1 (stereo not drawn)

IC50 (Enterovirus [7]): 53 nM
IC50 (Enterovirus [20]): 600 nM
Compound: CC(CCCCN1CCN(c2ccncc2)C1=O)Oc1ccc(-c2ccc(Cl)cc2)cc1 (stereo not drawn)
CC50 [2]: > 12.5 µM

IC50 (Enterovirus [7]): 19 nM
IC50 (Enterovirus [20]): 55 nM
Compound: CCCc1nc(-c2ccc(OCCC(C)CCN3CCN(c4ccncc4)C3=O)cc2)no1 (stereo not drawn)
CC50 [2]: > 12.5 µM
Selectivity index (Enterovirus [13]): >227
Selectivity index (Enterovirus [21]): >657
